# Compound activity deposited in PubChem by several laboratories.
# WT yeast gro inh – growth inhibition of WT strain, primary screen, mitochondrial fusion inhibitor project, WT and mutant strains, chemical genetic; mitochondrial fusion phenotypic screen; inhibition, % at 10 µM; actives 2.1% (n = 190,000); in the data active means inhibition above about 58%; tested in S. cerevisiae
# MEKK3 PB1 HTS – modulators of MEKK3-MEK5 PB1 binding, primary screen, biochemical, wildtype MEKK3, multiplex bead flow cytometry, Alexa488-MEK5. AID 1529, 2009. binding response (% of control), % at 10 µM. actives 1.4% (n = 290,000). bead-based flow cytometry, Alexa488-MEK5 binding to MEKK3; actives lie on both sides; 0 = blocked by unlabeled MEK5, 100 = vehicle;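 active means binding response more than 3 SD above or below the average of its plate-row segment, actives on both sides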;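 further: Alexa488 bead fluorescence after subtracting the streptavidin-only scavenger bead signal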
# Target sequence (Q99759 whole entry, looked up): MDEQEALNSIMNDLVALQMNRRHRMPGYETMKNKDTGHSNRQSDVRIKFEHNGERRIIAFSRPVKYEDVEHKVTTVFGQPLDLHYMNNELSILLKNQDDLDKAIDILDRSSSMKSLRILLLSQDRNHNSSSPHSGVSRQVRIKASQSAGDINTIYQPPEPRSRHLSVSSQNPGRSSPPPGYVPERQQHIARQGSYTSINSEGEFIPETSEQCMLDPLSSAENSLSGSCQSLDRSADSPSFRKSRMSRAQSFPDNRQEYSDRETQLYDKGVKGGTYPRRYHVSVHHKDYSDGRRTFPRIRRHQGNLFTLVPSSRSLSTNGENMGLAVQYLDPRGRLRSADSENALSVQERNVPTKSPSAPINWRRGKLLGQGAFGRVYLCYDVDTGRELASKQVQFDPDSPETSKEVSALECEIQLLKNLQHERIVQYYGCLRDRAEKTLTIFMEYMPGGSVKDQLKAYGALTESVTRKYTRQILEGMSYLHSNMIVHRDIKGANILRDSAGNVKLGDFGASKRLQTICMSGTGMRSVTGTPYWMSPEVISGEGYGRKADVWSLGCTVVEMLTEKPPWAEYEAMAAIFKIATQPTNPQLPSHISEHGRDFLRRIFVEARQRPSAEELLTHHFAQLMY
# ABCG2 block – ABCG2 efflux pump inhibitors, primary screen, multiplex with ABCB1, IgMXP3 cells, flow cytometry; JC-1 efflux; Broad substrate specificity ATP-binding cassette transporter ABCG2 (Homo sapiens), Q9UNQ0; actives 0.1% (n = 190,000); inhibition, % at 6.6 µM;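 active means inhibition above 80%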;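 further: 0% = DMSO and 100% = nicardipine control wells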
#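 Incubation: cells with compound and JC-1, 10 min at 25 °C, rotating, no wash / Test system: IgMXP3 (ABCG2) plus far-red-tagged CCRF-Adr (ABCB1) cells / Compound dosing: one concentration, 6.6 µM final / Also added: JC-1 fluorescent substrate / Evaluation: efflux inhibition in percent versus controls / Detection: flow cytometry, 530 nm JC-1 signal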
# MEKK2 mut-MEK5 – MEK5 binding signal on mutant MEKK2 PB1, primary screen, biochemical, multiplex bead flow cytometry, Alexa488-MEK5 | Alexa488-MEK5 binding to MEKK2 mutant | actives 0.35% (n = 290,000) | AID 1530, 2009 | percent response, % at 10 µM; in the data active means percent response above about 24%, passing the limit was not always enough
# ABCB1 block – ABCB1 efflux pump inhibitors, primary screen, cell-based, multiplex, flow cytometry, ABCG2 counter-screen; actives 0.067% (n = 190,000); CCRF-Adr cells, JC-1 efflux; inhibition, % at 6.6 µM; in the data active means inhibition above about 40%;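 further: 0% = vehicle and 100% = reference inhibitor; higher value means more JC-1 retained so stronger ABCB1 efflux block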
# MEKK2 WT-MEK5 – modulators of MEK5 binding to wildtype MEKK2, primary screen, biochemical, multiplex bead flow cytometry, Alexa488-MEK5. actives 1.1% (n = 290,000). Alexa488-MEK5 binding to MEKK2 WT; actives lie on both sides. binding response (% of control), % at 10 µM. Mitogen-activated protein kinase kinase kinase 2 (Homo sapiens), Q9Y2U5. AID 1531, 2009; in the data active means binding response below about 67% or above about 130%
# MEKK2wt confirm – modulators of MEK5 binding to wildtype MEKK2, confirmation, biochemical, single concentration, multiplex bead flow cytometry; shares compounds with MEKK3 PB1 HTS; Alexa488-MEK5 binding to MEKK2 WT; actives lie on both sides; binding response (% of control), % at 10 µM; actives 2.4% (n = 5,900); AID 1892, 2009; in the data active means binding response below about 16% or above about 210%; inactive means in between
# MEKK2mut confirm – mutant MEKK2 PB1-MEK5 binding signal retest – biochemical, single concentration, multiplex bead flow cytometry, confirmation | shares compounds with MEKK3 PB1 HTS | Alexa488-MEK5 binding to MEKK2 mutant | percent response, % at 10 µM | actives 2% (n = 5,900) | AID 1893, 2009; in the data active means percent response mostly above about 71%, no sharp cut-off; inactive means mostly below about 38%;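 further: higher means compound restores mutant binding toward wildtype level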
# MEKK3-MEK5 inh – MEKK3 wild-type PB1 binding to MEK5, inhibitors, confirmation, biochemical, bead multiplex flow cytometry, single concentration, wildtype | shares compounds with MEKK3 PB1 HTS | Alexa488-MEK5 binding to MEKK3; active compounds read low | binding response (% of control), % at 10 µM | actives 1.8% (n = 5,900);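 active means binding response below 72% of control, or above a set upper limit, though filed actives all read lower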;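 further: 100% = DMSO only wells and 0% = binding blocked by excess unlabeled MEK5; lower values mean stronger disruption of MEK5 binding to MEKK3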
# Active calls of the source: *; . = not tested or not shown; [ ] = another dose, or the depositor's remark. Only some compounds are listed: those with a hit (about 3.5% of all), similar ones and a draw of the others.
SMILES,WT yeast gro inh,MEKK3 PB1 HTS,ABCG2 block,MEKK2 mut-MEK5,ABCB1 block,MEKK2 WT-MEK5,MEKK2wt confirm,MEKK2mut confirm,MEKK3-MEK5 inh
COCC(COS(N)(=O)=O)Cc1ccccc1 (stereo not drawn),.,105,.,4,.,139*,107,7,108
O=C(NCCCN1CCOCC1)c1ccc(S(=O)(=O)N2CCOCC2)cc1,-10,103,0,5,0,103,.,.,.
CCCCn1c(SCC(=O)N2CCOCC2)nnc1-c1ccoc1C,5,128*,7,2,1,107,104,10,105
Cc1ccc(CCNC(=O)c2cc(S(=O)(=O)N3CCCC3)cn2C)cc1,.,100,.,3,.,104,.,.,.
COc1cccc2sc(N(CCCN(C)C)C(=O)COc3ccc(Cl)cc3)nc12,6,105,3,9,1,168*,151,35,103
S=C(NCCN(C1CCCCC1)C1CCCC1)Nc1cccc(Cl)c1,.,97,.,12,.,134*,145,24,107
N#CCCN(Cc1ccncc1)C(=S)NC1CC2C=CC1C2 (stereo not drawn),.,47*[inhibitor],.,-53,.,55,103,3,102
N#CCc1ccc(Oc2ccc([N+](=O)[O-])cn2)cc1,.,48*[inhibitor],.,-19,.,52,106,7,106
O=C(Nc1ccc2c(c1)CCCN2C(=O)c1ccccc1)c1ccccc1,.,100,.,4,.,101,.,.,.
Cc1cc(=O)oc(C)c1C(=O)OCC(=O)c1ccc(Cl)c(Cl)c1,6,105,25,0,-2,101,.,.,.
O=C(CNC(=S)NC(=O)c1ccc(F)cc1)c1ccccc1,-7,136*,3,2,0,107,103,-2,101
C#CCOCCOCCOCCNc1nc(N2CCN(C(=O)[C@H]([C@@H](C)CC)n3cc([C@@H](N)CC(C)C)nn3)CC2)nc(N2CCN(C(=O)[C@H](Cc3cc4ccccc4[nH]3)n3cc([C@@H](N)C(C)CC)nn3)CC2)n1 (stereo partly drawn),.,61,.,37*,.,184*,227*,90*,106
CCCC(NS(=O)(=O)c1ccc(-c2ccc(=O)[nH]n2)s1)c1cccs1 (stereo not drawn),.,102,.,0,.,103,.,.,.
Nc1cc(C(F)(F)F)ccc1Nc1ccccc1,14,107,10,3,1,101,.,.,.
Cc1ccc(S(=O)(=O)N2CCOCC2)cc1NC(=O)CSc1nnc2cc(C)c3ccccc3n12,-17,141*,2,4,2,107,98,-5,95
COC(=O)Cn1ncc(N2CC(C)OC(C)C2)c(Cl)c1=O (stereo not drawn),.,101,.,6,.,96,.,.,.
Cc1ccc(/C=N/NC(=O)CCCOc2ccc(Cl)cc2Cl)cc1,6,137*,-1,-1,0,101,98,-6,98
COc1ccc(/C=C/C(=O)OCC(=O)NC(=O)NC(C)(C)C)cc1,5,98,3,-6,0,93,.,.,.
Cc1cccc(N2CCN(C(=O)CN3C(=O)C4CC=CCC4C3=O)CC2)c1C (stereo not drawn),12,67*[inhibitor],8,-2,2,85,96,4,101
CCOc1cc(CNc2ccc(N(C)C)cc2)cc(Br)c1OCC(=O)NC(C)(C)C,15,101,6,1,2,104,.,.,.
CC(C)(C)OC(=O)NCCc1nnc(SCc2ccc(Cl)cc2Cl)o1,0,101,2,-3,2,100,.,.,.
CC(Sc1nc(-c2ccccc2)cs1)C(=O)Nc1ccc(Cl)cn1 (stereo not drawn),14,149*,11,1,0,111,110,-1,105
O=C(NS(=O)(=O)c1ccc(Cl)s1)c1ccccc1,.,112,.,23,.,193*,115,9,103
CCOC(=O)CC(NC(=O)c1cc2cccc(OC)c2oc1=O)c1cccc([N+](=O)[O-])c1 (stereo not drawn),21,135*,13,0,4,102,102,1,104
Cc1ccccc1NC1=NC(=S)N(CC(N)=O)C12CCOC(C)(C)C2 (stereo not drawn),.,47*[inhibitor],.,-8,.,48,99,1,104
SMILES,WT yeast gro inh,MEKK3 PB1 HTS,ABCG2 block,MEKK2 mut-MEK5,ABCB1 block,MEKK2 WT-MEK5,MEKK2wt confirm,MEKK2mut confirm,MEKK3-MEK5 inh
COc1cc2c(cc1OC)C(c1cccc(Br)c1)CC(=O)N2 (stereo not drawn),.,101,.,0,.,104,.,.,.
CC(C)(C)n1cnc2cc(NCc3ccc(Br)cc3)ccc21,.,112,.,20,.,137*,145,35,105
Cc1nnc2c3ccccc3c(-c3ccccc3)nn12,.,102,.,0,.,98,.,.,.
Cc1cccc(C(=O)N2CCN(c3ncnc4c3cnn4-c3ccccc3)CC2)c1,10,106,0,24*,1,100,97,-2,100
O=C(O)CC/C(=N/Nc1ccc([N+](=O)[O-])cc1)C(=O)O,.,75*[inhibitor],.,-26,.,71,101,-2,100
Cc1nc(SCC(=O)NCc2ccco2)c2c(C)c(C)sc2n1,-15,101,9,1,1,100,.,.,.
CCCC(C(=O)Nc1cc(S(=O)(=O)N2CCOCC2)ccc1OC)c1ccccc1 (stereo not drawn),.,103,.,0,.,96,.,.,.
Cn1c(N2CCCC2)nc2c1c(=O)[nH]c(=O)n2C,.,109,.,16,.,117,.,.,.
O=C(c1cc2ccccc2[nH]1)N1CCOCC1,14,96,1,1,0,98,.,.,.
